pIC50: −log10 of the molar value.
Test: Half maximal concentration for producing a phasic block in skeletal muscle fibers (cumulative sodium current reduction at 10 Hz stimulations frequency)
Format: functional, tissue-based, Muscle tissue
Outline: (§1)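 Four-pool grease-gap voltage clamp on single skeletal muscle fibers; the central pool held external solution (mM: NaCl 77, choline Cl 38, CaCl2 1.8, KCl 2.5, Na2HPO4 2.15, NaH2PO4 0.85) with drug added. Recordings at 10 °C after 10 min equilibration, holding potential -100 mV, 10-ms test pulses to -20 mV. IC50 for I_Namax block came from a logistic fit of concentration-response data, 3-7 fibers per point, mean ± SEM.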

| Compound | pIC50 |
| --- | --- |
| Cc1cccc(C)c1N(C)C(=O)[C@H]1CCCN1 | 3.66 |
| Cc1cccc(C)c1NC(=O)[C@H](C)N [S-TOCAINIDE] | 3.66 |
| Cc1cccc(C)c1N(C)C(=O)[C@H]1CCCN1C | 3.36 |
| Cc1cccc(C)c1NC(=O)[C@@H](C)N [(R)-TOCAINIDE] | 3.57 |

These reach a higher pIC50. Values come first.

| pIC50 | Compound |
| --- | --- |
| 3.70 | Cc1cccc(C)c1N(C)C(=O)[C@@H]1CCCN1C |
| 4.00 | Cc1cccc(C)c1NC(=O)[C@H]1CCCN1C |
| 4.17 | Cc1cccc(C)c1N(C)C(=O)[C@@H]1CCCN1 |
| 4.36 | Cc1cccc(C)c1NC(=O)[C@@H]1CCCN1 |
| 4.55 | Cc1cccc(C)c1NC(=O)[C@@H]1CCCN1C |
| 4.89 | Cc1cccc(C)c1NC(=O)[C@H]1CCCN1 |

Test: Half maximal concentration for producing a tonic block in skeletal muscle fibers (block of sodium channel at resting conditions evaluated during infrequent depolarizing pulses)
Format: functional, tissue-based, Muscle tissue
Outline: as §1

| Compound | pIC50 |
| --- | --- |
| Cc1cccc(C)c1N(C)C(=O)[C@H]1CCCN1 | 3.47 |
| Cc1cccc(C)c1NC(=O)[C@H](C)N [S-TOCAINIDE] | 3.28 |
| Cc1cccc(C)c1N(C)C(=O)[C@H]1CCCN1C | < 3.30 |
| Cc1cccc(C)c1NC(=O)[C@@H](C)N [(R)-TOCAINIDE] | 3.24 |

More lines, now with the values ahead:

| pIC50 | Compound |
| --- | --- |
| 3.54 | Cc1cccc(C)c1N(C)C(=O)[C@@H]1CCCN1C |
| 3.52 | Cc1cccc(C)c1NC(=O)[C@H]1CCCN1C |
| 3.98 | Cc1cccc(C)c1N(C)C(=O)[C@@H]1CCCN1 |
| 3.64 | Cc1cccc(C)c1NC(=O)[C@@H]1CCCN1 |
| 3.97 | Cc1cccc(C)c1NC(=O)[C@@H]1CCCN1C |
| 3.96 | Cc1cccc(C)c1NC(=O)[C@H]1CCCN1 |

Test: In vitro potential anti-myotonic activity as potency in phasic block in relation to tocainide (tocainide = 1)
Format: functional
Outline: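 Phasic block was measured at 10 Hz by voltage clamp of skeletal muscle fiber Na+ current at 10 °C, holding potential -100 mV, pulses to -20 mV. The IC50 came from a logistic concentration-response fit, and potency was expressed relative to tocainide (tocainide = 1).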

| Compound | Activity |
| --- | --- |
| Cc1cccc(C)c1N(C)C(=O)[C@H]1CCCN1 | 1 |
| Cc1cccc(C)c1NC(=O)[C@H]1CCCN1 | 21 |
| Cc1cccc(C)c1NC(=O)[C@H](C)N [S-TOCAINIDE] | 1 |
| Cc1cccc(C)c1N(C)C(=O)[C@@H]1CCCN1C | 1.1 |
| Cc1cccc(C)c1N(C)C(=O)[C@H]1CCCN1C | 0.6 |
| Cc1cccc(C)c1NC(=O)[C@@H](C)N [(R)-TOCAINIDE] | 1 |
| Cc1cccc(C)c1NC(=O)[C@@H]1CCCN1C | 8 |
| Cc1cccc(C)c1NC(=O)[C@@H]1CCCN1 | 5 |
| Cc1cccc(C)c1N(C)C(=O)[C@@H]1CCCN1 | 3 |
| Cc1cccc(C)c1NC(=O)[C@H]1CCCN1C | 2.7 |

Test: Ratio of IC50 tonic block to IC50 phasic block
Format: functional

| Compound | Ratio |
| --- | --- |
| Cc1cccc(C)c1N(C)C(=O)[C@H]1CCCN1 | 1.6 |
| Cc1cccc(C)c1NC(=O)[C@H]1CCCN1 | 8.5 |
| Cc1cccc(C)c1NC(=O)[C@H](C)N [S-TOCAINIDE] | 2.4 |
| Cc1cccc(C)c1N(C)C(=O)[C@@H]1CCCN1C | 1.4 |
| Cc1cccc(C)c1N(C)C(=O)[C@H]1CCCN1C | > 1.1 |
| Cc1cccc(C)c1NC(=O)[C@@H](C)N [(R)-TOCAINIDE] | 2.1 |
| Cc1cccc(C)c1NC(=O)[C@@H]1CCCN1C | 3.4 |
| Cc1cccc(C)c1NC(=O)[C@@H]1CCCN1 | 5.2 |
| Cc1cccc(C)c1N(C)C(=O)[C@@H]1CCCN1 | 1.5 |
| Cc1cccc(C)c1NC(=O)[C@H]1CCCN1C | 3 |
